Results collected from several papers.
Protocols differ between the studies behind these lines.
Sample: plasma

Structure (SMILES) | species | route | dose | notes | Vd
CCc1cc(OC)c2nccc(N3CCc4c(cc(Cn5ccnc5)cc4-c4cn(C)nc4C(F)(F)F)C3=O)c2c1 | male CD-1 mouse | intravenous | 3 mg/kg |  | 0.7 L/kg
COc1nc(-c2cc(C)c(N[C@@H](C)c3ccc(F)cc3)nn2)ccc1-n1cnc(C)c1 | male CD-1 mouse | intravenous | 1 mg/kg | single dose | 1.02 L/kg
CN1CCC(c2ccccc2CC(C)(C)Nc2nc(N3CCOCC3)nc(-n3c(C(F)F)nc4ccccc43)n2)CC1 | mouse | intravenous | 10 mg/kg | single dose | 5.61 L/kg
C=CC(=O)N1CC2CC(n3nc(-c4ccc(C(=O)Nc5ccccn5)cc4)c4c(N)ncnc43)CC2C1 (centres unmarked) | male BALB/c mouse | intravenous | 1 mg/kg |  | 0.67 L/kg
CC(C)(C)c1ccc(O)c(CN(Cc2cc(C(C)(C)C)ccc2O)C2CCC(NC(N)=O)CC2)c1 (centres unmarked) | male C57BL/6 mouse | intraperitoneal | 5 mg/kg | single dose | 2.4 L
COc1ccc(C(O)COc2ccc(-c3csc(-c4ccc(OCC(O)c5ccc(OC)c(OC)c5)cc4)n3)cc2)cc1OC (centres unmarked) | C57BL/6 mouse | intravenous | 3 mg/kg |  | 1.5 L/kg
COc1cc(C(=O)N2CCC(N3CCN(C)CC3)CC2)ccc1Nc1ncc2c(n1)N(C)c1ccccc1C(=O)N2C | mouse | intravenous | 1 mg/kg |  | 1.71 L/kg
CNC(=O)c1cc(OC)cc2c(N3CCc4c(cc(Cn5ccnc5)cc4-c4cn(C)nc4C(F)(F)F)C3=O)ccnc12 | male CD-1 mouse | intravenous | 3 mg/kg |  | 0.4 L/kg
CNCCN(C)c1cc(C#N)cc(CCc2cc(C)cc(N)n2)c1 | male BALB/c mouse | intravenous | 2 mg/kg |  | 14.8 L/kg
CCc1cc(C(=O)NC)c2nccc(N3CCc4c(cc(Cn5ccnc5)cc4-c4cn(C)nc4C(F)(F)F)C3=O)c2c1 | male CD-1 mouse | intravenous | 3 mg/kg |  | 0.4 L/kg
CC[C@H](C)[C@@H]1NC(=O)[C@@](C)(NC(=O)[C@H](CCCNC(=N)N)NC(=O)[C@H](CC(C)C)NC(=O)[C@@H](NC(=O)[C@H](CCC(N)=O)NC(=O)[C@H](CC(C)C)NC(C)=O)[C@@H](C)O)CCCC=CCCC[C@@](C)(C(=O)N[C@@H](CC(C)C)C(=O)N[C@@H](Cc2ccc3ccccc3c2)C(N)=O)NC(=O)[C@H](CCCNC(=N)N)NC(=O)[C@H](CCC(N)=O)NC1=O | male BALB/c mouse | intravenous | 5 mg/kg |  | 0.0692 L/kg
